According to ChEMBL document CHEMBL1138611, “Oxadiazolylindazole sodium channel modulators are neuroprotective toward hippocampal neurones” (J Med Chem, 2009):
Activity calls are given as the source filed them. The rule behind the calls is not given here.

How the values were obtained:
[1] = molecular target: T1, Sodium channel protein type 8 subunit alpha (Homo sapiens, UniProt Q9UQD0); test: Use-dependent inhibition of human Nav1.6 expressed in HEK293 cells at 50 uM using double-pulse protocol by patch clamp technique; assay type: cell-based
In short: (§1)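 Human Nav1.2 or Nav1.6 in HEK293 cells, automated patch clamp at room temperature with 5 min exposure. Holding potential -80 mV, prepulse -120 mV, then P1 to 0 mV for 200 ms, 200 ms at -80 mV, and P2 to 0 mV for 20 ms, repeated at 0.1 Hz. Use-dependent inhibition I = (1 − P2T/P1T) × P1C/P2C × 100; mean of duplicates.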

[2] = molecular target: Sodium channel protein type 3 subunit alpha (Homo sapiens) (UniProt Q9NY46); test: Inhibition of human Nav1.3 expressed in HEK293 cells assessed as change in membrane potential using MP-red voltage sensitive dye at 10 uM; assay type: cell-based
In short: (§2)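 Human Nav isoforms stably expressed in HEK293 cells with β1 subunit (Nav1.8 without β subunit), with tetrodotoxin sensitivity checked. Membrane potential change read with MP-red voltage-sensitive dye kit. Single-concentration screen at 10 µM gives percent inhibition as mean of duplicates, or an IC50 in µM where determined. Compounds come from 1 or 10 mM DMSO stocks diluted in assay buffer.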

[3] = molecular target: Sodium channel protein type 4 subunit alpha (Homo sapiens) (UniProt P35499); test: Inhibition of human Nav1.4 expressed in HEK293 cells assessed as change in membrane potential using MP-red voltage sensitive dye at 10 uM; assay type: cell-based; in short: as §2
[4] = molecular target: T1, Sodium channel protein type 8 subunit alpha; test: Use-dependent inhibition of human Nav1.6 expressed in HEK293 cells at 10 uM using double-pulse protocol by patch clamp technique; assay type: cell-based; in short: as §1
[5] = molecular target: Sodium channel protein type 2 subunit alpha (Homo sapiens) (UniProt Q99250); test: Inhibition of human Nav1.2 expressed in HEK293 cells assessed as change in membrane potential at 10 uM by patch clamp technique; assay type: cell-based
In short: (§3)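 Automated parallel whole-cell patch clamp at room temperature on human Nav1.2 or Nav1.6 in HEK293 cells. Each exposure lasts 5 min, at 10 and 50 µM (lamotrigine on Nav1.2 at 30 and 100 µM), with two to four cells per concentration. Peak current inhibition is given as percent, mean of duplicate experiments (n = 2) unless noted otherwise.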

[6] = molecular target: Sodium channel protein type 2 subunit alpha (Homo sapiens) (UniProt Q99250); test: Use-dependent inhibition of human Nav1.2 expressed in HEK293 cells at 50 uM using double-pulse protocol by patch clamp technique; assay type: cell-based; in short: as §1
[7] = molecular target: Sodium channel protein type 9 subunit alpha (Homo sapiens) (UniProt Q15858); test: Inhibition of human Nav1.7 expressed in HEK293 cells assessed as change in membrane potential using MP-red voltage sensitive dye at 10 uM; assay type: cell-based; in short: as §2
[8] = molecular target: Sodium channel protein type 2 subunit alpha (Homo sapiens) (UniProt Q99250); test: Use-dependent inhibition of human Nav1.2 expressed in HEK293 cells at 10 uM using double-pulse protocol by patch clamp technique; assay type: cell-based; in short: as §1
[9] = molecular target: T1, Sodium channel protein type 8 subunit alpha; test: Inhibition of human Nav1.6 expressed in HEK293 cells assessed as change in membrane potential using MP-red voltage sensitive dye at 10 uM; assay type: cell-based; in short: as §2
[10] = molecular target: Nav1.5 (sodium channel protein type 5 subunit alpha) (Homo sapiens, UniProt Q14524); test: Inhibition of human Nav1.5 expressed in HEK293 cells assessed as change in membrane potential using MP-red voltage sensitive dye at 10 uM; assay type: cell-based; settings: HEK293 cells expressing human Nav1.5; in short: as §2
[11] = molecular target: Sodium channel protein type 10 subunit alpha (Homo sapiens) (UniProt Q9Y5Y9); test: Inhibition of human Nav1.8 expressed in HEK293 cells assessed as change in membrane potential using MP-red voltage sensitive dye at 10 uM; assay type: cell-based; in short: as §2
[12] = molecular target: Sodium channel protein type 1 subunit alpha (Homo sapiens) (UniProt P35498); test: Inhibition of human Nav1.1 expressed in HEK293 cells assessed as change in membrane potential using MP-red voltage sensitive dye at 10 uM; assay type: cell-based; in short: as §2
[13] = molecular target: T1, Sodium channel protein type 8 subunit alpha; test: Inhibition of human Nav1.6 expressed in HEK293 cells assessed as change in membrane potential at 50 uM by patch clamp technique; assay type: cell-based; in short: as §3
[14] = molecular target: T1, Sodium channel protein type 8 subunit alpha; test: Inhibition of human Nav1.6 expressed in HEK293 cells assessed as change in membrane potential at 10 uM by patch clamp technique; assay type: cell-based; in short: as §3
[15] = test system: Hippocampus; test: Neuroprotective activity in Wistar rat hippocampal slices assessed as ATP concentration at 30 uM relative to tetrodotoxin; assay type: functional
[16] = molecular target: Sodium channel protein type 2 subunit alpha (Homo sapiens) (UniProt Q99250); test: Inhibition of human Nav1.2 expressed in HEK293 cells assessed as change in membrane potential at 50 uM by patch clamp technique; assay type: cell-based; in short: as §3
[17] = molecular target: Sodium channel protein type 2 subunit alpha (Homo sapiens) (UniProt Q99250); settings: HEK293, 100 uM
[18] = molecular target: Sodium channel protein type 2 subunit alpha (Homo sapiens) (UniProt Q99250); settings: HEK293, 100 uM; remark: listed apart in the source
[19] = molecular target: Sodium channel protein type 2 subunit alpha (Homo sapiens) (UniProt Q99250); settings: HEK293, 30 uM
[20] = Displacement of [3H]BW202W92 from voltage-gated sodium channel in Wistar rat forebrain synaptosomes by liquid scintillation counting; assay type: subcellular, Brain
[21] = Inhibition of voltage-gated sodium channel in Wistar rat forebrain synaptosomes assessed as inhibition of [14C]guanidium ion flux; assay type: subcellular, Brain
[22] = molecular target: Sodium channel protein type 2 subunit alpha (Homo sapiens) (UniProt Q99250); settings: HEK293, 30 uM; remark: listed apart in the source
[23] = molecular target: Cytochrome P450 2D6 (Homo sapiens, UniProt P10635); test: Inhibition of human recombinant CYP2D6; assay type: ADME
[24] = species on record: Rattus norvegicus; test: Voltage-dependent inhibition of voltage-gated sodium channel in Sprague-Dawley rat hippocampal neurons at 30 uM at an initial membrane potential of -70 mV by voltage clamp technique; assay type: tissue-based; design: scale not given: the % may be the effect or the level left; settings: Hippocampus
[25] = species on record: Rattus norvegicus; test: Use-dependent inhibition of voltage-gated sodium channel in Sprague-Dawley rat hippocampal neurons at 30 uM using 20 Hz train of 20 voltage steps from -90 mV with duration of 3.5 ms by voltage clamp technique; assay type: tissue-based; settings: Hippocampus
In short: (§4)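 Whole-cell voltage clamp of dissociated P14-16 Sprague-Dawley rat hippocampal neurons, with compound at 30 µM. A 20 Hz train of 20 voltage steps from -90 mV, each step 3.5 ms or 20 ms, and cumulative depression of peak sodium current during the train compared with control.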

[26] = species on record: Rattus norvegicus; test: Inhibition of […] state of voltage-gated sodium channel in Sprague-Dawley rat hippocampal neurons at 30 uM using 300 ms conditioning voltage step to 0 mV followed by 15 ms period at -90 mV by paired pulse protocol; assay type: tissue-based; settings: Hippocampus
In short: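 Paired-pulse protocol on dissociated P14-16 Sprague-Dawley rat hippocampal neurons, compound at 30 µM. A 300 ms conditioning step to 0 mV (P1), 15 ms at -90 mV, then a 10 ms test step to 0 mV (P2). Tonic inhibition at P1 compared with inhibition at P2 after slow inactivation develops.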

[27] = molecular target: T2, Cytochrome P450 1A2 (Homo sapiens, UniProt P05177); test: Inhibition of human recombinant CYP1A2; assay type: ADME
T2 sequence (P05177 whole entry): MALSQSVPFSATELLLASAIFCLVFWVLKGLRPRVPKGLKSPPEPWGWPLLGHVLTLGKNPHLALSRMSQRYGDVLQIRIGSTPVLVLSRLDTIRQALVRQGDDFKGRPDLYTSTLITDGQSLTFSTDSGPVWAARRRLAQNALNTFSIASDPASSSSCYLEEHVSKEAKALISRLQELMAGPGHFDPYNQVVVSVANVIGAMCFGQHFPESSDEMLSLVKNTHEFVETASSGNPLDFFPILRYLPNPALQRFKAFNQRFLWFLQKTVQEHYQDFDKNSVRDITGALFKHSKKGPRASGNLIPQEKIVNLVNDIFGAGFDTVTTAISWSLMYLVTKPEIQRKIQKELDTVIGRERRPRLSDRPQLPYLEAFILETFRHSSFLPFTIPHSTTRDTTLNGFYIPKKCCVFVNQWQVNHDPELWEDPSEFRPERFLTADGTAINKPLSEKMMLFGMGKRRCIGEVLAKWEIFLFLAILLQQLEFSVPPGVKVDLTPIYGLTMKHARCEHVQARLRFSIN

[28] = molecular target: T1, Sodium channel protein type 8 subunit alpha; test: Inhibition of human Nav1.6 expressed in HEK293 cells assessed as change in membrane potential using MP-red voltage sensitive dye; assay type: cell-based; in short: as §2
[29] = test system: Hippocampus; test: Neuroprotective activity in Wistar rat hippocampal slices assessed as ATP concentration at 50 uM relative to tetrodotoxin; assay type: functional
[30] = species on record: Rattus norvegicus; test: Use-dependent inhibition of voltage-gated sodium channel in Sprague-Dawley rat hippocampal neurons at 30 uM using 20 Hz train of 20 voltage steps from -90 mV with duration of 20 ms by voltage clamp technique; assay type: tissue-based; settings: Hippocampus; in short: as §4
[31] = molecular target: T1, Sodium channel protein type 8 subunit alpha; test: Inhibition of Nav1.6 using 20 Hz train of 20 voltage steps from -90 mV with duration of 3.5 ms at 30 uM by paired pulse protocol
[32] = species on record: Rattus norvegicus; test: Voltage-dependent inhibition of voltage-gated sodium channel in Sprague-Dawley rat hippocampal neurons at 30 uM at an initial membrane potential of -90 mV by voltage clamp technique; assay type: tissue-based; design: scale not given: the % may be the effect or the level left; settings: Hippocampus
[33] = test system: Hippocampus; test: Neuroprotective activity in Wistar rat hippocampal slices assessed as ATP concentration at 3 uM relative to tetrodotoxin; assay type: functional

Chain of Sodium channel protein type 2 subunit alpha (Homo sapiens) (Q99250 whole entry, looked up): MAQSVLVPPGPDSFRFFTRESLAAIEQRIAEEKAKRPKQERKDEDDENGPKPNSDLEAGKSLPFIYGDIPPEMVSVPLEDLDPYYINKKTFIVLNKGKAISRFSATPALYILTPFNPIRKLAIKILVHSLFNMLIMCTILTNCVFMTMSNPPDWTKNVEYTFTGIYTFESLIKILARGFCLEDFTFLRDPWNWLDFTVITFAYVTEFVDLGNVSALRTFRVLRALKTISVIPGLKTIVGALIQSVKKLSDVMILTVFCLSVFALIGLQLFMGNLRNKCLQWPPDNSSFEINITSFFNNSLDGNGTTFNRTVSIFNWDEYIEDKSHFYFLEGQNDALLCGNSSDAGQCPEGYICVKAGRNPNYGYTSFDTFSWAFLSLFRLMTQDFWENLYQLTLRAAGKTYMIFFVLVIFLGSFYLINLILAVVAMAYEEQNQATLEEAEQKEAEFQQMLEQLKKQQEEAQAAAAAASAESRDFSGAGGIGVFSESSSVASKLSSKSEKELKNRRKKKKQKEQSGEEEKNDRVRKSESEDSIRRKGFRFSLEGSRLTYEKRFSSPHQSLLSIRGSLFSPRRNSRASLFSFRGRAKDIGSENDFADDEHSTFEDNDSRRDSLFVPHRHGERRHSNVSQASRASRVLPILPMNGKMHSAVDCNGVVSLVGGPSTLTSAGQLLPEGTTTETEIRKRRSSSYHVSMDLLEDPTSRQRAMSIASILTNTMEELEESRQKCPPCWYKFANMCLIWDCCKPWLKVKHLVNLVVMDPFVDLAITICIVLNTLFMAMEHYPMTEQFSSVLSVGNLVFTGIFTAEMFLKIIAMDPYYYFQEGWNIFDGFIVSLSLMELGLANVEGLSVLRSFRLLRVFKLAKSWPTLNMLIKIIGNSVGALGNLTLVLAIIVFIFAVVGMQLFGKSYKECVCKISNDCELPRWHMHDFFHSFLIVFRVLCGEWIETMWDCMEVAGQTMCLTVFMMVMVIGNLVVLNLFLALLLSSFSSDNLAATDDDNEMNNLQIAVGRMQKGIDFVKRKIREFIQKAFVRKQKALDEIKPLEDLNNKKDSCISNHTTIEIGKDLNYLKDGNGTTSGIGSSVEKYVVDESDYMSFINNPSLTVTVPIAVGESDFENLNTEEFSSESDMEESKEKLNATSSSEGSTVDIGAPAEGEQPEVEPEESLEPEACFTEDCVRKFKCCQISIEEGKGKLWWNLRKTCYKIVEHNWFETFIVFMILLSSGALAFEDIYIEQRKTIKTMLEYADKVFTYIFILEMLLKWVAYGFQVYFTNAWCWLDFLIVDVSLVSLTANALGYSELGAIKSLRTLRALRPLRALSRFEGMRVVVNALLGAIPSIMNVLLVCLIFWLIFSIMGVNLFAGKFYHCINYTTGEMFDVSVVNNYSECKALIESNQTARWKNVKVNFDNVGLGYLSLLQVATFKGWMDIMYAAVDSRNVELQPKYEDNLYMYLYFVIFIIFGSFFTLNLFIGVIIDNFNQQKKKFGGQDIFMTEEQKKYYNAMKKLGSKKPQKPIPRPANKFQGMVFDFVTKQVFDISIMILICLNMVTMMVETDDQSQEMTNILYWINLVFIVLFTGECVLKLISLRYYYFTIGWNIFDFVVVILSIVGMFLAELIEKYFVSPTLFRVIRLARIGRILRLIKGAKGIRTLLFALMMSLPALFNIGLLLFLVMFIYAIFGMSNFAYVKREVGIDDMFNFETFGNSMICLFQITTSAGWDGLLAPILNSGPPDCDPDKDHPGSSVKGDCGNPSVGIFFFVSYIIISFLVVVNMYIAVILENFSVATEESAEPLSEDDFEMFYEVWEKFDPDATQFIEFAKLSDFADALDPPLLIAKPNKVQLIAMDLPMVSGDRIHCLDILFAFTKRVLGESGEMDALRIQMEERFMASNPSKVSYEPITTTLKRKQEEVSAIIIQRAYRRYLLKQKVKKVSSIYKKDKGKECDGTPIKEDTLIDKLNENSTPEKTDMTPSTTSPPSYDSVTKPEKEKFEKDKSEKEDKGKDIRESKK
Chain of Sodium channel protein type 3 subunit alpha (Homo sapiens) (Q9NY46 whole entry, looked up, canonical isoform): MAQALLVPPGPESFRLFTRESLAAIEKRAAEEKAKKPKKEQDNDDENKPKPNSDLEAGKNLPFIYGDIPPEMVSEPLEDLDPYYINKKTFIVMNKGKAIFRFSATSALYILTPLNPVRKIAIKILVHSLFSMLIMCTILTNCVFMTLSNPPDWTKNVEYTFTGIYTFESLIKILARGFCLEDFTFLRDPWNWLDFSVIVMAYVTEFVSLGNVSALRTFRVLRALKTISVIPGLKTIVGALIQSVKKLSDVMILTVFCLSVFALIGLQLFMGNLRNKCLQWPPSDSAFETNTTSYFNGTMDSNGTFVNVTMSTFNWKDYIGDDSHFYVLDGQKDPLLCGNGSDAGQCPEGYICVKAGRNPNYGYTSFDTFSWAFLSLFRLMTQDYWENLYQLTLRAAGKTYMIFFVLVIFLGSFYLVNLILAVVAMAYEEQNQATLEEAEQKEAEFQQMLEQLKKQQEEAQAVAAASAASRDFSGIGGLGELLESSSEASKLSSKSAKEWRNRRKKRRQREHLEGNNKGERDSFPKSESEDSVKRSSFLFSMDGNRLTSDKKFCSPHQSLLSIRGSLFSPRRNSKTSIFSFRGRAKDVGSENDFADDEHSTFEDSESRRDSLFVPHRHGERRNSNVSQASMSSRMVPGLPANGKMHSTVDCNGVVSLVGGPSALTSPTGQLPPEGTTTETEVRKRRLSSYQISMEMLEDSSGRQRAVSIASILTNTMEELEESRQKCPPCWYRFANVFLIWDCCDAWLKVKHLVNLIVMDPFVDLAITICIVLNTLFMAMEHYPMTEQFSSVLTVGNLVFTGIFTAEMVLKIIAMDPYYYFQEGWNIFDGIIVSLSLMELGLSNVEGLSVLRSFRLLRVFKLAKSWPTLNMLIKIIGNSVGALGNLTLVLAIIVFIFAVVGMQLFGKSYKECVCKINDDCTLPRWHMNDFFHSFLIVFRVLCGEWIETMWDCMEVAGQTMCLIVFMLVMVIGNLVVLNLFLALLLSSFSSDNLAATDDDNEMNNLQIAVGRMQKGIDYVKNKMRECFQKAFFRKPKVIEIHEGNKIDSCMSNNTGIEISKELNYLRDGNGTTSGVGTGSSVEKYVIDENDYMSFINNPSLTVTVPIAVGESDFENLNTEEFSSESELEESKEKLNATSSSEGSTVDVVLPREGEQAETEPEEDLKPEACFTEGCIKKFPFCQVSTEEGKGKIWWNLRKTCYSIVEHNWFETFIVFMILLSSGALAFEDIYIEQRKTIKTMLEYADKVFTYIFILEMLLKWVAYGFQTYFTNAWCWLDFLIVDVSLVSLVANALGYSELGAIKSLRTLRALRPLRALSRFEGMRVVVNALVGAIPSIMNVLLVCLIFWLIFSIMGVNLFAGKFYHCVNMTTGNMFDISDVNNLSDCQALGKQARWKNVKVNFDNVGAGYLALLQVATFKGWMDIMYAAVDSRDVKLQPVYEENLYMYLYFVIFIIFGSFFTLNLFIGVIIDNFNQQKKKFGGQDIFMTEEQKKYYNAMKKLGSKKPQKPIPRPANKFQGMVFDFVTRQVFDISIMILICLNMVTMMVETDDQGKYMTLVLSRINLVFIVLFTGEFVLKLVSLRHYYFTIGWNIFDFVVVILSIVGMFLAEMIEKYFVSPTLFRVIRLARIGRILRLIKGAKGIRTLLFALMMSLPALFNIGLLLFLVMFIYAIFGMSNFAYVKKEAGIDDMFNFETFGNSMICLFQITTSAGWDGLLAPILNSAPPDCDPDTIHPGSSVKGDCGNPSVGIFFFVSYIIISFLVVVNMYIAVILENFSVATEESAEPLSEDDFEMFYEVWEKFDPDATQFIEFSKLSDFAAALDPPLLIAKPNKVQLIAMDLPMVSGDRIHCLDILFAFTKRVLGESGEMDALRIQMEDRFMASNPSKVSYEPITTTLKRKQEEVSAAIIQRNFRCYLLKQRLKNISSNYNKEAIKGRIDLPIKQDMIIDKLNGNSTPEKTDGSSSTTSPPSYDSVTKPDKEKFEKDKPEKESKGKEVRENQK
Chain of Cytochrome P450 2D6 (P10635 whole entry): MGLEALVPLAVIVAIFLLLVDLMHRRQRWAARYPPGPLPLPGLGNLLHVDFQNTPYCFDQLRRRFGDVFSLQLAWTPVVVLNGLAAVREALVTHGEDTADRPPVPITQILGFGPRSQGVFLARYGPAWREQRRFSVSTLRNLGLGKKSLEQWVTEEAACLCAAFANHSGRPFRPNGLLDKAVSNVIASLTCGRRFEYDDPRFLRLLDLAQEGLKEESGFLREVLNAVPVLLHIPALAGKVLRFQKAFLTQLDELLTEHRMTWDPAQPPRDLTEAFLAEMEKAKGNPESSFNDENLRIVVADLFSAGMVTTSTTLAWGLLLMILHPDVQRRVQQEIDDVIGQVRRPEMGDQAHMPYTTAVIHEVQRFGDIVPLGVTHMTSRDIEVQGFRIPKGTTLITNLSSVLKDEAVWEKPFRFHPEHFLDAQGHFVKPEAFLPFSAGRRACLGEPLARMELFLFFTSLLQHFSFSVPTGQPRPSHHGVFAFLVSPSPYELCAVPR

CN1CCN(c2ncc(-c3cc(Cl)cc(Cl)c3Cl)c(N)n2)CC1 [SIPATRIGINE]
inhibition [1]: 63.2% | inhibition [2]: 61% | inhibition [3]: 97% | inhibition [4]: 37% | inhibition [5]: 21.6% | inhibition [6]: 84.6% | inhibition [7]: 67% | inhibition [8]: 40.1% | inhibition [9]: 70% | inhibition at 10 µM [10]: 97% | inhibition [11]: 76% | inhibition [12]: 55% | inhibition [13]: 43.4% | inhibition [14]: 10.4% | Activity [15]: 57% | inhibition [16]: 75.2%

Nc1nnc(-c2cccc(Cl)c2Cl)c(N)n1 [LAMOTRIGINE]
inhibition [2]: 22% | inhibition [3]: 21% | inhibition [17]: 18.1% | inhibition [18]: 17% | inhibition [7]: 45% | inhibition [19]: 7.9% | inhibition [9]: 23% | inhibition at 10 µM [10]: 40% | inhibition [11]: 46% | inhibition [12]: 44% | Activity [15]: 33% | IC50 [20]: 2600 nM | IC50 [21]: 219000 nM | inhibition [22]: 4.1%

NCc1noc(-c2c3ccccc3nn2Cc2ccccc2)n1
inhibition [1]: 65.8% | inhibition [2]: 78% | inhibition [3]: 98% | IC50 [23]: > 10000 nM | inhibition [4]: 29% | inhibition [5]: 13% | inhibition [6]: 70.8% | Activity [24]: 60% | inhibition [7]: 92% | inhibition [8]: 35.8% | inhibition at 10 µM [10]: 81% | Activity [25]: Active | inhibition [11]: 84% | inhibition [12]: 51% | Activity [26]: Active | IC50 [27]: 315 nM | IC50 [28]: 1030 nM | inhibition [13]: 31.5% | Activity [29]: 63% | Activity [30]: Active | inhibition [14]: 10.2% | IC50 [20]: 6700 nM | inhibition [16]: 33.8% | IC50 [21]: 44200 nM | Activity [31]: Active | Activity [32]: 10%

NCc1noc(-c2nn(Cc3ccccc3)c3ccccc23)n1
inhibition [1]: 18.7% | inhibition [2]: 79% | inhibition [3]: 97% | IC50 [23]: 90 nM | inhibition [4]: 1.1% | inhibition [5]: 6.6% | inhibition [6]: 14.7% | inhibition [7]: 59% | inhibition [8]: 1.9% | inhibition at 10 µM [10]: 48% | inhibition [11]: 90% | inhibition [12]: 48% | Activity [26]: Active | IC50 [27]: 9 nM | IC50 [28]: 660 nM | inhibition [13]: 40.9% | Activity [29]: 99% | inhibition [14]: 9.5% | IC50 [20]: 3300 nM | inhibition [16]: 10.8% | IC50 [21]: 17500 nM

Nc1nc(N)c(-c2cc(Cl)cc(Cl)c2Cl)c(CF)n1
inhibition [1]: 97.3% | Activity [33]: 93% | inhibition [2]: 100% | inhibition [3]: 98% | inhibition [4]: 81.4% | inhibition [5]: 0.7% | inhibition [6]: 88.5% | inhibition [7]: 44% | inhibition [8]: 43.4% | inhibition [9]: 37% | inhibition at 10 µM [10]: 39% | inhibition [11]: 86% | inhibition [12]: 56% | inhibition [13]: 62.7% | inhibition [14]: 2.3% | IC50 [20]: 40 nM | inhibition [16]: 75.2% | IC50 [21]: 2600 nM
